{"source": "ChEMBL document CHEMBL1157140", "about": "“Design and synthesis of trans 2-(furan-2-yl)vinyl heteroaromatic iodides with antitumour activity” (2008)"}
{"system": "MCF7", "assay": "Cytotoxicity against human MCF7 cells after 3 days by MTT assay", "type": "functional", "details": "MCF7, 72 h", "method_in_brief": "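MCF7 cells kept in medium with heat-inactivated foetal bovine serum, 2 mM L-alanyl-L-glutamine and penicillin–streptomycin at 37 °C, 5% CO₂. Seeded at 5 × 10³ cells/0.33 cm², then dosed after 24 h at final 0.01–100. Incubated 3 days, then MTT read at 570 nm. Each point averages 8 wells; untreated cells serve as control.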", "units": {"GI50": "nM"}}
{"smiles": "Cn1cc[n+](C)c1/C=C/c1ccc(-c2ccccc2Cl)o1", "GI50": 1380}
{"smiles": "Cn1cc[n+](C)c1/C=C/c1ccco1", "GI50": 100000}
{"smiles": "C[n+]1ccccc1/C=C/c1ccco1", "GI50": 70800}
{"smiles": "C(=C\\c1ccco1)/c1cccc(/C=C/c2ccco2)n1", "GI50": 2510}
{"smiles": "C[n+]1ccccc1/C=C/c1ccc(-c2ccccc2Cl)o1", "GI50": 2240}
{"smiles": "COc1ccc(-c2ccc(/C=C/c3n(C)cc[n+]3C)o2)cc1Cl", "GI50": 224}
{"smiles": "COc1ccc(-c2ccc(/C=C/c3ccc4ccccc4[n+]3C)o2)cc1Cl", "GI50": 191}
{"smiles": "C[n+]1c(/C=C/c2ccc(-c3ccc(Cl)cc3[N+](=O)[O-])o2)ccc2ccccc21", "GI50": 1740}
{"smiles": "Cc1ccc(/C=C/c2n(C)cc[n+]2C)o1", "GI50": 33100}
{"smiles": "C[n+]1c(/C=C/c2ccc(Br)o2)ccc2ccccc21", "GI50": 3160}
{"smiles": "Cn1cc[n+](C)c1/C=C/c1ccc(Br)o1", "GI50": 39800}
{"smiles": "Cn1cc[n+](C)c1/C=C/c1ccc(-c2ccc(Br)cc2)o1", "GI50": 617}
{"smiles": "C[n+]1ccccc1/C=C/c1ccc(-c2ccc(Cl)cc2)o1", "GI50": 219}
{"smiles": "C[n+]1ccccc1/C=C/c1ccc(-c2cc(Cl)ccc2Cl)o1", "GI50": 38}
{"smiles": "Cn1cc[n+](C)c1/C=C/c1ccc(-c2ccc(Cl)cc2)o1", "GI50": 631}
{"smiles": "C[n+]1ccccc1/C=C/c1ccc(-c2cccc(Cl)c2)o1", "GI50": 135}
{"smiles": "C[n+]1ccccc1/C=C/c1ccc(-c2ccc(Cl)cc2Cl)o1", "GI50": 126}
{"smiles": "C[n+]1ccccc1/C=C/c1ccc(-c2ccc(Cl)c(Cl)c2)o1", "GI50": 380}
{"smiles": "C[n+]1ccccc1/C=C/c1ccc(Br)o1", "GI50": 7940}
{"smiles": "C[n+]1c(/C=C/c2ccc(-c3cccc(Cl)c3)o2)ccc2ccccc21", "GI50": 57.5}
{"smiles": "Cn1cc[n+](C)c1/C=C/c1ccc(-c2cc(Cl)ccc2Cl)o1", "GI50": 191}
{"smiles": "C[n+]1c(/C=C/c2ccc(-c3ccc(Cl)cc3)o2)ccc2ccccc21", "GI50": 126}
{"smiles": "Cn1cc[n+](C)c1/C=C/c1ccc(-c2cccc(Cl)c2)o1", "GI50": 1740}
{"smiles": "COc1ccc(-c2ccc(/C=C/c3cccc[n+]3C)o2)cc1Cl", "GI50": 66.1}
{"smiles": "C[n+]1ccccc1/C=C/c1ccc(-c2ccc(Br)cc2)o1", "GI50": 1000}
{"smiles": "C[n+]1ccccc1/C=C/c1ccc(-c2cc(C(F)(F)F)ccc2Cl)o1", "GI50": 331}
